Data on eight compounds can be found in ChEMBL document CHEMBL1144682, “Glycosyl and polyalcoholic prodrugs of lonidamine” (Bioorg Med Chem Lett, 2008).

Data set [1] can be described thus: Solubility in water. The note with it: for solubility: water. In kind it is physicochemical.
Data set [2] in a line: Partition coefficient, log P of the compound. The note with it: octanol/water. The data set is classed as physicochemical.
Another data set relates to PC-3. Put plainly: Growth inhibition of human PC3 cells by SRB assay. In kind it is functional. Put shortly: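 Human PC-3 prostate cancer cells tested by sulforhodamine B assay following the NCI protocol. Concentrations went up to 100 μM, and GI50 was derived.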
(The SRB assay estimates cell density from bound dye.)

Data set [3] is described as follows: Chemical stability assessed as half life of hydrolysis at pH 1.3. The data set is classed as physicochemical. The following applies: buffer. Put shortly: (§1)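 Non-enzymatic chemical hydrolysis of the prodrugs in buffer at pH 1.3 (simulated gastric conditions) and in phosphate buffer at pH 7.4, at 37 °C. Followed for up to 120 h. First-order kinetic plots gave Kobs and t1/2. Values are means of three experiments with SEM.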

Data set [4] in a line: Chemical stability assessed as half life of hydrolysis at pH 7.4. In kind it is physicochemical. The note with it: buffer. Put shortly:
as §1

Data set [5] is described as follows: Stability in rat plasma assessed as half life of hydrolysis. The data set is classed as ADME, cell-free. A digest of the protocol: (§2)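 Enzymatic hydrolysis in 80% rat plasma or 80% human plasma at 37 °C. t1/2 taken from first-order kinetic plots. Values are means of three experiments with SEM.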
Data set [6] can be described thus: Stability in human plasma assessed as half life of hydrolysis. The data set is classed as ADME, cell-free. Put shortly:
as §2

A short description of data set [7]: Cytotoxicity against human SKOV cells at 300 uM after 12 hrs. The data set is classed as functional. Put shortly:
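SK-OV ovarian carcinoma cells treated for 12 h at 50, 150 or 300 μM drug with 0.01% DMSO present. Cell viability read out as % inhibition.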

Data set [8] can be described thus: Cell cycle arrest in human SKOV cells assessed as decrease in S phase accumulation at 50 uM after 12 hrs by flow cytometry. The data set is classed as functional, cell-based. A digest of the protocol: (§3)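 SK-OV ovarian carcinoma cells exposed for 12 h to drug at 50 or 150 μM with 0.01% DMSO present. Cells stained with propidium iodide and analysed by flow cytometry for G1, S and G2 distribution. Values are means ± SEM of three independent experiments.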
(In general: A flow cytometer gives signals particle by particle.)

Data set [9] in a line: Cell cycle arrest in human SKOV cells assessed as decrease in S phase accumulation at 150 uM after 12 hrs by flow cytometry. In kind it is functional, cell-based. A digest of the protocol: as §3
Data set [10] can be described thus: Cell cycle arrest in human SKOV cells assessed as accumulation at G1 phase at 150 uM after 12 hrs by flow cytometry. In kind it is functional, cell-based. A digest of the protocol:
as §3

Structures are written as SMILES. In brackets after ≈: the same amount, converted by molar mass. Activity calls are given as the source filed them. The rule behind the calls is not given here.

In turn, `O=C(OCC(O)CO)c1nn(Cc2cc(Cl)cc(Cl)c2)c2ccccc12` (stereo not given) displayed a solubility in [1] of 0.51 µg/mL (≈ 1.29 µM). For the same compound, the logP in [2] is 3.96.
Turning to `O=C(O)c1nn(Cc2ccc(Cl)cc2Cl)c2ccccc12` [LONIDAMINE], the result with PC-3 was inactive. Moreover, the solubility in [1] was found to be 17 µg/mL (≈ 52.9 µM). The compound also yielded a logP in data set [2] of 1.3.
`O=C(O[C@@H]1[C@@H](O)[C@H](O)O[C@H](CO)[C@H]1O)c1nn(Cc2cc(Cl)cc(Cl)c2)c2ccccc12` displayed a solubility in data set [1] of 118 µg/mL (≈ 245 µM). Moreover, in [2], the log partition coefficient (logP) is 2.19. The half-life in data set [3] is above 120 h; in data set [4], 44.1 h; in [5], 0.534 h; in data set [6] it was 0.711 h.
Consider `O=C(OC[C@H]1OC(O)[C@H](O)[C@@H](O)[C@H]1O)c1nn(Cc2cc(Cl)cc(Cl)c2)c2ccccc12` (stereo not given in full), for which the GI50 in the data set on PC-3 amounted to 3.16 µM. The compound further returned an inhibition at 300 µM in [7] of 60%. For the same compound, the outcome in data set [8], in data set [9] and in data set [10] was Active. The solubility in data set [1] is 84.3 µg/mL (≈ 174 µM). In addition, in data set [2], the logP came out at 2.54. The half-life was above 120 h in data set [3], 114 h in [4], 0.995 h in [5] and 2.06 h in data set [6].
The compound `O=C(OC[C@H]1O[C@@H](O)[C@H](O)[C@H]1O)c1nn(Cc2cc(Cl)cc(Cl)c2)c2ccccc12` had a solubility in [1] of 1.3 µg/mL (≈ 2.87 µM). The same compound had a logP in data set [2] of 3.4.
In [1], `O=C(OC[C@@H](O)[C@H](O)CO)c1nn(Cc2cc(Cl)cc(Cl)c2)c2ccccc12` displayed a solubility of 1.2 µg/mL (≈ 2.82 µM). Besides, the logP in [2] came out at 3.04.
For `O=C(OC[C@@H](O)[C@H](O)COC(=O)c1nn(Cc2cc(Cl)cc(Cl)c2)c2ccccc12)c1nn(Cc2cc(Cl)cc(Cl)c2)c2ccccc12`, the Activity result in data set [1] (buffer) was “Not Active”.
In the case of `O=C(O[C@@H]([C@H](O)[C@H](O)CO)[C@H](O)CO)c1nn(Cc2cc(Cl)cc(Cl)c2)c2ccccc12`, it took 3.16 µM to inhibit growth in the data set with PC-3 by half (GI50). Further, at 300 µM the inhibition in [7] was 30%. The solubility in data set [1] is 137 µg/mL (≈ 283 µM). Besides, in data set [2], the logP turned out to be 2.55. For the same compound, the half-life in data set [3] is above 120 h; in data set [4], 80.7 h; in data set [5], 2.17 h; in data set [6] it was 6 h.

One may read the solubility as how much of the substance goes into solution per volume. A low value points to little dissolved substance. The logP is the decadic logarithm of the partition coefficient of the neutral form, usually between octanol and water. A high value points to a more lipophilic compound. A word on the half-life: it is how long it takes for the measured level to halve. Usually GI50 stands for the concentration at which growth is held to half of that of the control. High values mean less potent growth inhibition, low ones more potent growth inhibition. For orientation: inhibition means the drop in the measured response relative to a control, in per cent.
